15 compounds from PubChem BioAssay AID2292 (The Scripps Research Institute Molecular Screening Center, 2010) can be followed below.

The assay concerns Epstein-Barr virus nuclear antigen 1 (EBNA-1) DNA-binding domain, Human herpesvirus 4. Nature of the assay: blockers of EBV EBNA-1 DNA binding – biochemical, fluorescence polarization, triplicate, confirmation (AID 2292).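 Note: plate controls were EBNA-1 protein with DMSO for no effect and wells lacking EBNA-1 for full effect.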 The conditions noted are these: Recombinant EBNA-1 DBD, Cy5-DNA fluorescence polarization; at 14.8 µM; stronger effect = higher value. A digest of the protocol:
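Timing: 30 min protein-DNA premix, then 1 h compound exposure, RT; material: E. coli-made EBNA-1 DBD, residues 448-610; replicates: each compound tested in triplicate; measured by: FP at Ex 620 nm / Em 688 nm; benchmarks: high control without EBNA-1, low control with EBNA-1 only; reagent: 10 nM Cy5 DNA hairpin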
(Polarisation of emitted light reports the rotation of a fluorescent probe.)

What is called inhibition is the relative decrease from the control value, in per cent.

The list shows a part of the results. Values without a mark were called inactive. Activity calls are given as the source filed them.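 Rule for the calls: active = mean inhibition across replicates above a set limit taken from the earlier primary screen (cut at about 28% in these data); inactive = the rest.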

For `Cc1ccc(C(=O)NNC(=O)c2cc3cc4ccccc4nc3s2)cc1`, the inhibition is 29.3% (active).

In the case of `CCOC(=O)c1ccc(NC(=O)C2CC(=O)Nc3nc4ccccc4n32)cc1` (stereo not given), the inhibition is 61% (active).

On to `O=C(COc1ccc(/C=N/NC(=O)c2ccc(O)cc2)cc1)Nc1ccc([N+](=O)[O-])cc1`, for which the inhibition was 51.1% (active).

`CCOc1cccc(SCc2noc(C(=O)NC(C)C)c2C(=O)O)c1`: the inhibition is -11.1%.

`CC(=O)c1c(C)[nH]c(C(=O)OCC(=O)Nc2sc3c(c2C#N)CCCC3)c1C`: the inhibition is 25.9%.

On to `O=C(Nc1cccc(NC(=O)c2ccc(Br)cc2)c1)c1ccccc1`, for which the inhibition is 20.8%.

For `Nc1nnc(SCC(=O)Nc2ccc3nc(SCC(=O)Nc4ccccc4)sc3c2)s1`, the inhibition was 24.9%.

As to `COc1ccc(-c2ccc(Nc3ccc(S(=O)(=O)N4CCCC4)cc3)nn2)cc1OC`, the inhibition is -1.8%.

As to `COC(=O)CSc1nc(C)c2ccc(OC)cc2n1`, the inhibition is -0.23%.

As for `N#Cc1nc(N)nc(N(c2ccccc2)c2ccccc2)n1`, the inhibition was -5.35%.

On to `COc1ccc(CCNC(=S)N2CCN(S(=O)(=O)c3ccc(F)cc3)CC2)cc1`, for which the inhibition is 3.15%.

For the compound `COc1ccc(C(=O)CSc2nnc(NC(=O)C3CC(=O)N(c4cccc(OC)c4)C3)s2)cc1` (stereo not given), the inhibition is 52.3% (active).

In the case of `O=C(Nc1ccc2ccccc2c1)Nc1ccc2snnc2c1`, the inhibition is 142% (active).

Turning to `CC(=O)Nc1ccc(S(=O)(=O)NCC(=O)OCc2cc(=O)oc3ccc4ccccc4c23)cc1`, the inhibition is 5.47%.

In the case of `Nc1ccc(S(=O)(=O)Nc2nccc(/C=C/c3ccc(Br)s3)n2)cc1`, the inhibition was 8.99%.
